14 compounds from ChEMBL document CHEMBL1133476, “Nitrosothiol esters of diclofenac: synthesis and pharmacological characterization as gastrointestinal-sparing prodrugs” (J Med Chem, 2000) can be followed below.

The species named for data set [1] is Rattus norvegicus. Nature of the data set: Gastric toxicity was measured in rats. The settings on record: in vivo. The class given is organism-based. Summed up: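 Male Sprague-Dawley rats (180-200 g), fasted 24 h with water ad libitum. Single gavage of 100 µmol/kg at 5 mL/kg in 0.5% methocel/5% or 50% PEG-400, 5-10 rats/group. Fasting continued for 18 h, then CO₂ euthanasia. Stomach lesions scored in mm; mean ± SEM.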

Data set [2] has as its system Mus musculus. Nature of the data set: Level of plasma diclofenac in mice after oral administration of 20 umol/kg of prodrug. Type of data set: ADME, organism-based. Particulars: in vivo. Summed up: (§1)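 Male CD-1 mice, fasted overnight (≈17 h), given 20 µmol/kg orally by gavage as a suspension in 0.5% methocel/5% or 50% PEG-400. Ketamine/xylazine anesthesia, then cardiac-puncture heparinized blood at 30, 60 and 120 min, a separate group per time point. Plasma diclofenac measured by HPLC with UV detection against authentic standard, meclofenamic acid internal standard.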

Data set [3] in a line: Activity ratio is the percent inhibition in writhing test at 100 umol/kg, po to that of diclofenac at 100 umol/kg, po administration. Type of data set: functional. Summed up:
(§2)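 Male CD-1 mice (20-25 g), fasted overnight (≈17 h) with water ad libitum. Oral gavage of 100 µmol/kg as a suspension in 0.5% methocel with 5% or 50% PEG-400, 2.5 mL/kg, at least 9 mice/group. PBQ 2 mg/kg ip at 1 h after dosing; writhes counted over 5 min, starting 5 min after PBQ. Read-out is % inhibition of writhing vs vehicle; ratio = % inhibition with the test article / % inhibition with diclofenac, both at 100 µmol/kg po.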

Data set [4] is filed under the species Mus musculus. Put plainly: Analgesic effect measured as % inhibition in PBQ-induced writhing test in mice. The class given is functional. Also noted: concentration or dose not given beside the values. Summed up: as §2
Data set [5] deals with Rattus norvegicus. Put plainly: Antiinflammatory effect measured as % inhibition in carrageenan induced paw edema test in rat. The class given is functional. Summed up:
(§3)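 Male Sprague-Dawley rats (200-250 g), fasted overnight (≈17 h) with water ad libitum. Dosed 100 µmol/kg by gavage at 5 mL/kg in 0.5% methocel/5% or 50% PEG-400, at least 5 rats/group. At 1 h, 50 µL of 1% carrageenan injected subplantar into the right […] paw. Paw volume read by water displacement at 0 and 3 h. Result is % inhibition of the volume increase; ratio relative to diclofenac at the same dose.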

Data set [6] in a line: Activity ratio is the percent inhibition of paw volume increase at 100 umol/kg, po to that of diclofenac at 100 umol/kg, po administration. The class given is functional. Summed up:
as §3

In data set [7] the test system is Mus musculus. Put plainly: Level of plasma diclofenac in mice after oral administration. Type of data set: ADME, organism-based. The settings on record: in vivo. The method in brief:
as §1

On to `O=C(Cc1ccccc1Nc1c(Cl)cccc1Cl)OCC1(S)CCCCC1`, for which the Gastric lesion score in the data set filed under Rattus norvegicus [1] was 6.7 mm.
The same measure, in the same setting: under `CN(CCCOC(=O)Cc1ccccc1Nc1c(Cl)cccc1Cl)CC1(S)CCCCC1` stands 28.3 mm; under `CN(CCOC(=O)Cc1ccccc1Nc1c(Cl)cccc1Cl)CC1(S)CCCCC1`, 10.2 mm.
Regarding `CCN(CCCOC(=O)Cc1ccccc1Nc1c(Cl)cccc1Cl)CC1(SN=O)CCCCC1`, the Concentration_Plasma with Mus musculus [2] worked out at 4.5 nM ml-1.
Consider `CC(C)(COC(=O)Cc1ccccc1Nc1c(Cl)cccc1Cl)SN=O`, for which, in the data set listed under Rattus norvegicus [1], the Gastric lesion score came out at 0.7 mm. Moreover, the Ratio in data set [3] is on record as 0.4. The Concentration_Plasma with Mus musculus [2] is recorded as 19.8 nM ml-1. This compound also displayed an Inhibition in the data set listed under Mus musculus [4] of 32%.
`CN(CCCCOC(=O)Cc1ccccc1Nc1c(Cl)cccc1Cl)CC1(SN=O)CCCCC1`: the Concentration_Plasma with Mus musculus [2] is 5.9 nM ml-1.
As for `CN(CCCCCOC(=O)Cc1ccccc1Nc1c(Cl)cccc1Cl)CC1(SN=O)CCCCC1`, the Concentration_Plasma with Mus musculus [2] is reported as 2.4 nM ml-1.
For the compound `O=NSC1(COC(=O)Cc2ccccc2Nc2c(Cl)cccc2Cl)CCCCC1`, the Gastric lesion score in the data set listed under Rattus norvegicus [1] turned out to be 2 mm. Moreover, the Ratio in data set [3] was 0.7. In the data set with Mus musculus [2], the Concentration_Plasma stood at 15.3 nM ml-1. In the data set filed under Mus musculus [4], this compound registered an Inhibition of 58%.
In the case of `O=NSC1(CN(CCCOC(=O)Cc2ccccc2Nc2c(Cl)cccc2Cl)Cc2ccccc2)CCCCC1`, in the data set with Mus musculus [2], the Concentration_Plasma is recorded as 6.8 nM ml-1.
Compound `CN(CCCOC(=O)Cc1ccccc1Nc1c(Cl)cccc1Cl)CC1(SN=O)CCCCC1` gave a Gastric lesion score in the data set listed under Rattus norvegicus [1] of 0.7 mm. The results for the Inhibition in the data set on Rattus norvegicus [5] and in the data set listed under Mus musculus [4] were 58% and 53%, respectively. Moreover, the Ratio was 0.6 in data set [3] and 1.1 in data set [6]. Moreover, in the data set on Mus musculus [2], the Concentration_Plasma came out at 7.4 nM ml-1.
For the compound `CCC(CC)(COC(=O)Cc1ccccc1Nc1c(Cl)cccc1Cl)SN=O`, in the data set listed under Rattus norvegicus [1], the Gastric lesion score was found to be 0.4 mm. The Ratio in data set [3] came out at 1.1. The Concentration_Plasma with Mus musculus [2] was 13.4 nM ml-1. Also, the Inhibition in the data set filed under Mus musculus [4] came to 95%.
For the compound `CN(CCOC(=O)Cc1ccccc1Nc1c(Cl)cccc1Cl)CC1(SN=O)CCCCC1`, in the data set listed under Rattus norvegicus [1], the Gastric lesion score came out at 1.1 mM. For the same compound, the Inhibition in the data set on Rattus norvegicus [5] stood at 55%; in the data set filed under Mus musculus [4] it was 70%. Further, the Ratio in data set [3] is given as 0.8; in data set [6], 1. In addition, the Concentration_Plasma in the data set on Mus musculus [2] is 5.5 nM ml-1.
Turning to `O=C([O-])Cc1ccccc1Nc1c(Cl)cccc1Cl.[Na+]` [DICLOFENAC SODIUM], the Concentration_Plasma in the data set on Mus musculus [7] came to 23.9 nM ml-1.
For the compound `O=C(O)Cc1ccccc1Nc1c(Cl)cccc1Cl` [DICLOFENAC], the Inhibition in the data set with Rattus norvegicus [5] is given as 53%; in the data set listed under Mus musculus [4], 84%.
